Reference: ChEMBL document CHEMBL3853307, “Anti-inflammatory Effect of Methyl Gallate on Experimental Arthritis: Inhibition of Neutrophil Recruitment, Production of Inflammatory Mediators, and Activation of Macrophages” (J Nat Prod, 2016)
Activity calls are given as the source filed them. No cut-off for these calls is given here.

Key:
[1] = tested on: Mus musculus; assay: Antiinflammatory activity in C57BL/6 mouse assessed as inhibition of zymosan-induced mononuclear cells recruitment in synovial cavity at 0.7 to 70 mg/kg, po administered 1 hr prior to zymosan challenge measured after 6 to 24 hrs by Grunwald-Giemsa-stained cytospin smear; format: functional, organism-based
[2] = tested on: Mus musculus; assay: Antiinflammatory activity in zymosan-induced C57BL/6 mouse pleurisy model assessed as reduction in neutrophil influx in thoracic cavity at 10 to 50 mg/kg, po administered 1 hr prior to zymosan challenge measured after 4 hrs using Grunwald-Giemsa-stained cytospin smear by light microscopy; format: functional, organism-based
Procedure, shortened: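 Oral pretreatment 1 h before intrathoracic zymosan (100 μg/cavity in 100 μL saline). Cavities washed at 4 h with 1 mL PBS/10 mM EDTA. Total leukocytes counted on a particle counter, differentials from May-Grünwald-Giemsa cytospins (×10^6/cavity). Supernatant after 400g 10 min assayed for total protein by Bradford.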

[3] = tested on: Mus musculus; assay: Antiinflammatory activity in C57BL/6 mouse assessed as inhibition of zymosan-induced neutrophil migration in articular cavity at 7 mg/kg, po administered 1 hr prior to zymosan challenge measured at 6 hrs relative to control; format: functional; conditions: C57BL/6, po
Procedure, shortened: (§1)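 Male C57BL/6 mice, fasted overnight, dosed orally (vehicle saline/water, 200 μL) or i.p. 1 h before zymosan (500 μg in 25 μL saline, i.a., left knee). Knee swelling measured as change in transverse diameter from basal by digital caliper (mm). Synovial washes (PBS/EDTA) counted on a particle counter; differentials from May-Grünwald-Giemsa cytospins, cells ×10^5/cavity. Sampled at 6 and/or 24 h; seven mice/group.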

[4] = tested on: Mus musculus; assay: Antiinflammatory activity in C57BL/6 mouse assessed as inhibition of zymosan-induced neutrophil migration in articular cavity at 7 mg/kg, po administered 1 hr prior to zymosan challenge measured at 24 hrs relative to control; format: functional; conditions: C57BL/6, po; procedure, shortened: as §1
[5] = tested on: Mus musculus; assay: Antiinflammatory activity in C57BL/6 mouse assessed as inhibition of zymosan-induced synovial hyperplasia at 7 mg/kg, po administered 1 hr prior to zymosan challenge measured at 6 to 24 hrs by hematoxylin and eosin staining-based optical microscopy; format: functional, organism-based
Procedure, shortened: (§2)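 Mice dosed orally or i.p. 1 h before i.a. zymosan (500 μg/cavity) or saline. Whole knees taken at 6 and 24 h from six mice, fixed in 10% formalin 48 h, decalcified in 10% EDTA/PBS 1−2 weeks, paraffin-embedded. 5 μm sections H&E-stained and examined by light microscopy. Parameter scores summed into an arthritis index; means ± SEM, two experiments.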

[6] = tested on: Mus musculus; assay: Antiinflammatory activity in C57BL/6 mouse assessed as inhibition of zymosan-induced arthritis score at 7 mg/kg, po administered 1 hr prior to zymosan challenge measured at 6 to 24 hrs by hematoxylin and eosin staining-based optical microscopy; format: functional, organism-based; procedure, shortened: as §2
[7] = tested on: Mus musculus; assay: Antiinflammatory activity in C57BL/6 mouse assessed as inhibition of zymosan-induced IL6 production in cell-free supernatant of knee joint synovial washes at 7 mg/kg, po administered 1 hr prior to zymosan challenge measured at 6 to 24 hrs by sandwich ELISA method; format: functional, organism-based
Procedure, shortened: (§3)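 Male C57BL/6 mice (18−22 g), fasted overnight, dosed orally (in filtered water, 200 μL) or i.p. 1 h before i.a. zymosan (500 μg in 25 μL saline) into left knee; contralateral knee got vehicle. Synovial cavity washed twice with 150 μL PBS/10 mM EDTA at 6 and 24 h; washes spun 400g 10 min, 4 °C. Cytokines measured by sandwich ELISA, LTB4/PGE2 by EIA (pg/mL); six mice/group, two experiments.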

[8] = tested on: Mus musculus; assay: Antiinflammatory activity in C57BL/6 mouse assessed as inhibition of zymosan-induced TNFalpha production in cell-free supernatant of knee joint synovial washes at 7 mg/kg, po administered 1 hr prior to zymosan challenge measured at 6 to 24 hrs by sandwich ELISA method; format: functional, organism-based; procedure, shortened: as §3
[9] = tested on: Mus musculus; assay: Antiinflammatory activity in C57BL/6 mouse assessed as inhibition of zymosan-induced IL-1beta production in cell-free supernatant of knee joint synovial washes at 7 mg/kg, po administered 1 hr prior to zymosan challenge measured at 6 to 24 hrs by sandwich ELISA method; format: functional, organism-based; procedure, shortened: as §3
[10] = tested on: Mus musculus; assay: Antiinflammatory activity in C57BL/6 mouse assessed as inhibition of zymosan-induced CXCL1/KC production in cell-free supernatant of knee joint synovial washes at 7 mg/kg, po administered 1 hr prior to zymosan challenge measured at 6 to 24 hrs by sandwich ELISA method; format: functional, organism-based; procedure, shortened: as §3
[11] = tested on: Mus musculus; assay: Antiinflammatory activity in C57BL/6 mouse assessed as inhibition of zymosan-induced LTB4 production in cell-free supernatant of knee joint synovial washes at 7 mg/kg, po administered 1 hr prior to zymosan challenge measured at 6 to 24 hrs by immunosorbent assay; format: functional, organism-based; procedure, shortened: as §3
[12] = Cytotoxicity against C57BL/6 mouse neutrophils assessed as cell viability at 100 uM after 2 hrs by lactate dehydrogenase assay relative to control; format: toxicity, Neutrophil; conditions: read-out: Activity
Procedure, shortened: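 Bone-marrow neutrophils from C57BL/6 mice, Percoll-purified (65%/72% interface, ~85-90% purity), plated at 1 × 10^5 cells/well; fresh medium with or without Tween 20 (3%) or compound (0.01−100 μM), quadruplicate; 2 h incubation. LDH released into supernatant measured, 20−30 min at room temperature, stopped with 1 N HCl; absorbance 490 nm minus 690 nm background.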

[13] = tested on: J774.A1; assay: Antiinflammatory activity in mouse J774A.1 cells assessed as inhibition of zymosan and IFNgamma-induced COX2 expression at 1 to 10 uM preincubated for 1 hr followed by zymosan and IFNgamma addition measured after 24 hrs by Western blot analysis; format: functional, cell-based
Procedure, shortened: (§4)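 J774A.1 cells in six-well plates pretreated 1 h (0.1−10 μM) before zymosan (10 μg per 10^5 cells) and/or IFN-γ (25 U/mL) for 24 h. Lysates (Tris/NaCl/MgCl2/0.5% NP40 with protease inhibitors); 30 μg protein run on 7.5% SDS-PAGE, transferred to PVDF, probed for COX-2, iNOS and α-tubulin.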

[14] = tested on: J774.A1; assay: Antiinflammatory activity in mouse J774A.1 cells assessed as inhibition of zymosan and IFNgamma-induced iNOS expression at 1 to 10 uM preincubated for 1 hr followed by zymosan and IFNgamma addition measured after 24 hrs by Western blot analysis; format: functional, cell-based; procedure, shortened: as §4
[15] = tested on: J774.A1; assay: Antiinflammatory activity in mouse J774A.1 cells assessed as inhibition of zymosan and IFNgamma-induced cytoplasmic calcium flux at 1 uM preincubated for 1 hr followed by zymosan and IFNgamma addition measured over 10 mins by FLIPR assay; format: functional, cell-based
Procedure, shortened: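 J774A.1 macrophages preincubated 1 h with HBSS or compound (1 μM), then stimulated with zymosan plus IFN-γ. Intracellular calcium followed over 600 s with a FLIPR Calcium Plus kit; mean signal from 360−600 s after stimulus used for analysis; quadruplicate wells.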

For `COC(=O)c1cc(O)c(O)c(O)c1` [GALLIC ACID METHYL ESTER], the inhibition [1] was “Active”, the Activity [2] was “Active” and the inhibition in vivo at 7 mg/kg [3] was 64%. For the same compound, the inhibition in vivo at 7 mg/kg [4] was 74%, the inhibition [5] was “Active” and the inhibition [6] was “Active”. The inhibition [7] was “Active”, the inhibition [8] was “Active” and the inhibition [9] was “Active”. The inhibition [10] was “Active”, the inhibition [11] was “Active” and the viability at 2 h, 100 µM [12] was at least 92%. For the same compound, the inhibition [13] was “Active”, the inhibition [14] was “Active” and the inhibition [15] was “Active”.
